# In the library only some 0.77% were active in any assay of this set; here they are far more common.
# hIAP block = human IAP inhibition; P09923; purified IAP, CDP-Star luminescence, 30 min; inhibition, % at 10 µM; 0.12% of 330,000 active; AID 2544;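 active = inhibition reaching a set limit with compound at 10 µM in the primary screen, cut at about 35% in these data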;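 also: plate controls were DMSO wells with enzyme for no effect and no-enzyme buffer wells for full effect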
# Target sequence (P09923 whole entry, looked up): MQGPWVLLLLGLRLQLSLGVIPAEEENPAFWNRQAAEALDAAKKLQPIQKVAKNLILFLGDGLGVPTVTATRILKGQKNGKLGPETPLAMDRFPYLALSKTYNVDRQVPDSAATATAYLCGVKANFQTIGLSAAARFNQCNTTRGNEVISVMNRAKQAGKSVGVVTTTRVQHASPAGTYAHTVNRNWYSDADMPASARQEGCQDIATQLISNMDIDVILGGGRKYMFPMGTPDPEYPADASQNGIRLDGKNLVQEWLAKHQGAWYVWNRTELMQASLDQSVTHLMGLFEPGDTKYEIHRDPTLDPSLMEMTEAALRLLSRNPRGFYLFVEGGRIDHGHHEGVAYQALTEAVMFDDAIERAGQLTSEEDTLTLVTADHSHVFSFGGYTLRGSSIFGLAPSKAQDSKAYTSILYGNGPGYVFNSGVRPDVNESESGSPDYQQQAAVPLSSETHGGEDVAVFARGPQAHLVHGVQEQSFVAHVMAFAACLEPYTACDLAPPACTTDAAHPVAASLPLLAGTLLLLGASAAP
# hIAP act = human IAP activation. 0.16% of 330,000 active. activation factor at 10 µM. purified human IAP, CDP-Star luminescence, 30 min; active compounds read high; 1 = vehicle-only enzyme, 0 = enzyme-free background;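 active = activation factor of the enzyme at least 2-fold when tested at 20 µM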
# mIAP block = mouse IAP inhibition | purified mouse IAP, CDP-Star luminescence, 30 min | 0.2% of 330,000 active | inhibition, % at 10 µM | AID 2806;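 active = inhibition of at least 40% at 10 µM in the primary screen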;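 also: plate controls were DMSO with enzyme for no effect and no enzyme wells for full effect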
# bIAP inhibitor = intestinal alkaline phosphatase (bovine) inhibition. purified bovine IAP, CDP-star luminescence, 30 min. inhibition, % at 20 µM. 190,000 tested, under 10 active. AID 1019;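 active = over 50% inhibition of intestinal alkaline phosphatase at 20 µM in the single-dose screen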
#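 Assay system – bovine IAP enzyme · Quantity – bovine IAP at 1/65,000,000 final dilution · Detection – CDP-star luminescence signal · Times – 30 min reaction at room temperature · Also added – CDP-star substrate at 30 µM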
# bIAP act = increases bovine intestinal alkaline phosphatase activity; purified bovine IAP, CDP-star luminescence, 30 min; active compounds read high; fold of DMSO-control signal, blank-subtracted; activation factor at 20 µM; 0.17% of 200,000 active; AID 1016;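 active = activation factor of 2 or more at 20 µM, a signal rise over negative controls twice the positive control's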
# mIAP activ = mouse IAP activation; 0.24% of 330,000 active; muIAP, CDP-Star luminescence, 30 min; active compounds read high; 1 = vehicle-only enzyme signal, 0 = enzyme-free wells; activation factor at 10 µM;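 active = activation factor of at least 2 at 20 µM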
#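 System: Mouse IAP enzyme | Also added: CDP-Star substrate | Dosing: Compounds dispensed in DMSO | Schedule: 30 min enzyme-substrate-compound incubation at room temperature | Technique: Chemiluminescence readout | Control set: DMSO-only wells and no-enzyme negative control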
# hIAP act confirm = human IAP activation confirmation; 10% of 880 active; AID 434926; purified IAP, CDP-Star luminescence, 30 min; active compounds read low; activation (%Activity, negative = activation), % at 8.3 µM; shares compounds with hIAP act;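 active = at least twofold enzyme activation in any of six single-dose repeats, which the averaged readout prints as negative percent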
# * = called active by the depositor; · = no result given.
SMILES,hIAP block,hIAP act,mIAP block,bIAP inhibitor,bIAP act,mIAP activ,hIAP act confirm
O=C(NNC(=O)c1cc(F)c(F)cc1Cl)c1ccc(NS(=O)(=O)c2cccs2)cc1,-6,1.1,20,·,·,0.8,·
O=C(Cc1ccc(Cl)c(Cl)c1)NNC(=S)NCC1CCCO1 (stereo not given),-107,2.1*,4,·,·,0.95,-98*
Cn1c(CNC(=O)c2ccc3c(c2)OCO3)nnc1SCC(=O)Nc1ccc(F)cc1F,-6,1.1,-6,·,·,1.1,·
CCOCCCNc1nc2c(C)cccn2c(=O)c1/C=C1\SC(=S)N(C(C)CC)C1=O (stereo not given),36*,0.64,30,·,·,0.7,0
Cc1ccc(CNC(=O)c2cc(-c3cc(C)cc(C)c3O)n[nH]2)cc1,-90,1.9,-21,·,·,1.2,·
Clc1ccc(-c2nc(-c3ccccn3)no2)cc1Cl,-110,2.1*,3,10,0.9,0.97,3
COc1cc(/C=C2\SC(=S)N(N(C)c3ccccc3)C2=O)ccc1O,41*,0.59,30,·,·,0.69,60
Cc1ccc(-c2[nH]ncc2C(=O)c2ccc(Br)cc2)c(O)c1,-105,2*,1,·,·,0.99,1
O=C(NNC(=O)c1ncc(Cl)c(Cl)c1Cl)c1ccc(F)cc1,-116,2.2*,11,·,·,0.89,-2
Cn1ncc(Cl)c1C(=O)N1CCc2ccccc21,17,0.83,4,9,0.9,0.95,·
CCOC(=O)/C(=N\Nc1ccc(OC)cc1)c1csc(Nc2ccccc2)n1,39*,0.61,10,23,0.8,0.9,-2
Cc1cccc(Nc2ncnc3nc[nH]c23)c1C,-19,1.2,14,20,0.8,0.86,·
CC(CS(=O)(=O)c1ccccc1[N+](=O)[O-])N1CCOCC1 (stereo not given),3,0.97,2,6,0.9,0.98,·
COC(=O)CCC(=O)Nc1ccc2oc3c(c2c1)CCCC3,42*,0.58,11,·,·,0.89,-39
Clc1ccc(Cl)c(-c2nn3c(COc4ccccc4)nnc3s2)c1,11,0.89,11,12,0.9,0.89,·
Cc1ccc(C)c(NC(=O)CCC(=O)NNC(=S)Nc2ccccc2)c1,-80,1.8,21,-47,1.5,0.79,·
O=C(CNc1cccc(Cl)c1)NNC(=S)NCc1ccccc1,-67,1.7,6,0,1,0.94,·
NNC(=O)Nc1cccc(C(F)(F)F)c1,2,0.98,-1,-8,1.1,1,·
COc1ccc(CN(CCNC(=O)CCCCC(=O)NCCN(Cc2ccc(OC)cc2)C(C)C)C(C)C)cc1,41*,0.59,-16,·,·,1.2,18
COc1ccc2[nH]c(C(=O)N/N=C/c3ccc(O)cc3O)cc2c1,-104,2*,18,·,·,0.82,-9
c1ccc(-n2ncc3c2ncn2cnnc32)cc1,82*,0.17,-4,·,0.4,1,-18
COc1ccccc1CNC(=O)C1COc2ccccc2O1 (stereo not given),11,0.89,-4,22,0.8,1,·
CCCc1nc2ccccc2n1C(=S)SC,22,0.78,-4,-11,1.1,1,·
c1ccc2[nH]c(CCCCc3nc4ccccc4[nH]3)nc2c1,-43,1.4,-6,·,·,1.1,·
COc1ccccc1CNS(=O)(=O)c1cccc(S(=O)(=O)N2CCOCC2)c1,4,0.96,0,12,0.9,1,·
SMILES,hIAP block,hIAP act,mIAP block,bIAP inhibitor,bIAP act,mIAP activ,hIAP act confirm
COC1=CC(=Cc2c(N)n3nc(CC(=O)N4CCOCC4)sc3nc2=O)C=C(OC)C1=O,42*,0.58,15,·,·,0.85,-39
Cc1ccc(NS(=O)(=O)c2ccc(NC(=O)C3CC3)cc2)c(C)c1,36*,0.64,-10,·,·,1.1,-2
COc1ccc(C(CC(=O)Nc2cc(OC)cc(OC)c2)n2cccc2)cc1 (stereo not given),-20,1.2,-122,10,0.9,2.2*,·
O=C(COc1ccc2ccccc2c1Br)N1CCCCC1,36*,0.64,5,·,·,0.95,-50*
COc1cccc(NC(=O)CN(C)C(=O)C23CC4CC(CC(Cl)(C4)C2)C3)c1,5,0.95,-18,·,·,1.2,·
COc1ccc(C(=O)CSc2nnc(C(CO)NC(=O)c3ccc(OC)cc3)n2C)cc1 (stereo not given),-5,1,10,2,1,0.9,·
Cc1cc(-n2c(SCC(=O)NCCC3=CCCCC3)nc3n[nH]c(C)c3c2=N)ccc1Cl,-106,2.1*,-21,·,·,1.2,-29
C[C@@H]1CC[C@]2(C(=O)O)CC[C@]3(C)C(=CCC4[C@]56CC[C@@](O)(OC5)C(C)(C)C6CC[C@]43C)C2[C@H]1C (stereo not given in full),-3,1,10,·,·,0.9,·
CN(C)c1ccc(N=Nc2cccc3ccoc23)cc1,36*,0.64,28,·,·,0.72,-35
O=C(CCCCC(=O)NNC(=O)COc1ccccc1)NNC(=O)COc1ccccc1,-151,2.5*,16,·,·,0.84,-88*
Cc1ccc(C(=O)CCC(=O)Nc2cc(C)ccn2)cc1,-8,1.1,-1,·,·,1,·
COc1c(C)cccc1C(=O)NC(=S)Nc1ccccc1N1CCCC1,35*,0.65,11,·,·,0.89,-34
O=C(CCCN1C(=O)/C(=C\c2cccs2)SC1=S)Nc1cccc(C(=O)O)c1,8,0.92,3,0,1,0.97,·
Cc1ccc2nc(Cc3ccc(N)cc3)[nH]c2c1,-13,1.1,-16,-11,1.1,1.2,·
Cc1nc(-c2ccc(S(=O)(=O)N3CCCN(CCc4ccccc4)CC3)s2)cs1,-127,2.3*,13,·,·,0.87,-3
O=C(NNC(=S)NC(=O)c1ccccc1[N+](=O)[O-])c1ccccc1O,-135,2.4*,27,-44,1.4,0.73,27
C[C@@H]1CN([C@@H](C)CO)C(=O)Cc2cc(NC(=O)Nc3cccc4ccccc34)ccc2O[C@@H]1CN(C)Cc1ccc(C(F)(F)F)cc1,-1,1,-114,·,·,2.1*,·
COC(=O)c1ccc(N2NC(=O)/C(=C/c3cc(OC)c(O)c(OC)c3)C2=O)cc1,37*,0.63,13,·,·,0.87,-48
Cc1cccc(OCC(=O)NNC(=O)c2ccc3nc[nH]c3c2)c1,-136,2.4*,0,·,·,1,-117*
c1ccc(-c2csc(NC3CCCCC3)n2)cc1,20,0.8,4,·,·,0.96,·
CCOC(=O)c1cccnc1SCC(=O)N(C)c1ccccc1,39*,0.61,1,1,1,0.99,-64
